In article PMC9786734 (Biomedical Chromatography, 2022):

Assays:
[1] = Stability in mouse plasma QC samples; format: in vitro ADME
Outline: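 Pooled female mouse lithium–heparin plasma QCs at high (1,500 ng/ml) and low (6 ng/ml) levels, as 10 µl portions (n = 4). Three conditions: room temperature for 5 and 24 h; three freeze–thaw cycles (1 h thaw at room temperature, 1 day at −30°C); and 1.5 months at −30°C. Quantified by LC–MS/MS after acetonitrile precipitation.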

[2] = Stability of methanolic stock solutions; format: physicochemical; conditions: 1.5 months at −30°C, methanol
Outline: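 Single-analyte stocks (0.5 mg/ml in methanol, made from 300–500 µg of weighed solid) stored 1.5 months at −30°C, then reanalysed by LC–MS/MS.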

[3] = Pilot pharmacokinetic and tissue distribution study in mice after oral EAI045; format: in vivo, mouse (FVB/NRj wild-type, female)
Outline: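 Five female FVB/NRj mice, 10–15 weeks old, fasted 3 h, then given one 20 mg/kg oral gavage dose. Vehicle: DMSO stock at 4 mg/ml, diluted with polysorbate 80–ethanol (1:1) and 5% glucose to 2 mg/ml. Tail-vein blood taken at 5, 15, 30 min, 1 and 2 h. At 4 h, cardiac puncture under isoflurane, then organs homogenised in 2% BSA. Cmax/Tmax observed; AUC0–t by trapezoidal rule; CL/F = dose/AUC0–t; mean ± SD.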

[4] = Short-term stability in mouse tissue homogenates; format: in vitro ADME
Outline: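 Blank homogenate made by homogenising the whole organ in ice-cold 2% (w/v) BSA in water. Medium QC (100 ng/ml) prepared by diluting high-QC plasma into the homogenate. Held 5 h at room temperature (n = 4), then acetonitrile protein precipitation with internal standard and LC–MS/MS quantification. Peak-area ratios were read from a 1/x²-weighted calibration line.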

[5] = female, FVB/NRj, mouse, plasma, po, 20 mg/kg

O=C(O)C(c1cc(F)ccc1O)N1Cc2ccccc2C1=O (stereo not drawn) [PIA, (5‐fluoro‐2‐hydroxyphenyl)(1‐oxo‐1,3‐dihydro‐2H‐isoindol‐2‐yl)acetic acid]
recovery at 1.5 months, 6 ng/ml [1]: 110 ± 9.6% | recovery at 1.5 months, 1500 ng/ml [1]: 90.8 ± 2.4% | recovery at 5 h, 6 ng/ml [1]: 93.3 ± 1.8% | recovery at 5 h, 1500 ng/ml [1]: 102 ± 4.1% | recovery at 24 h, 6 ng/ml [1]: 101 ± 8.3% | recovery at 24 h, 1500 ng/ml [1]: 100 ± 6.2% | recovery of methanolic stock solution [2]: 98.3% | concentration at 4 h ([3]; female, FVB/NRj, mouse, brain, po, 20 mg/kg): 9.8 ng/g | concentration at 4 h ([3]; female, FVB/NRj, mouse, kidney, po, 20 mg/kg): 30.8 ng/mL | AUC(0-t) [3, 5]: 1870 ng·h/mL | Cmax [3, 5]: 1520 ng/mL | Tmax [3, 5]: 15 to 30 min | half-life [3, 5]: 70.2 ± 12.6 min | metabolite level compared with EAI045 (ratio) ([3]; pilot study, SIWC): ca. 5% | metabolite level compared with EAI045 ([3]; pilot study, all matrices except SIWC): higher than 10% | plasma concentration (chromatogram sample) ([3]; plasma sample from a single mouse, oral 20 mg/kg EAI045): 133 ng/mL | time by which PIA was more abundant in plasma than the parent drug ([3]; plasma, oral 20 mg/kg EAI045, mice): ≤ 15 min | absolute amount retrieved from SIWC ([3]; small intestine with contents, 4 h after oral 20 mg/kg EAI045, mice, data not shown): ~ 0.074 % of the EAI045 dose | recovery at 5 h, 100 ng/ml ([4]; SIWC homogenate): 104 ± 3.4% | recovery at 5 h, 100 ng/ml ([4]; brain homogenate): 99.7 ± 5.1% | recovery at 5 h, 100 ng/ml ([4]; kidney homogenate): 99.4 ± 2.4% | recovery at 5 h, 100 ng/ml ([4]; liver homogenate): 114 ± 10.9% | recovery at 5 h, 100 ng/ml ([4]; lung homogenate): 107 ± 2% | recovery at 5 h, 100 ng/ml ([4]; spleen homogenate): 107 ± 7.6%
